Bioassay records deposited in PubChem by Broad Institute.
C2C12 statin – suppressors of statin myotoxicity in C2C12 myotubes, primary screen, cell-based, single point, plate reader; 0.78% of 330,000 active; rescue of ATP level, % at 7.49 µM; C2C12 myotubes + simvastatin, ATP luminescence, 48 h; scaled: DMSO 0, geranylgeraniol control 100; AID 602340, 2012;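 active = mean ATP rescue above about 67%, or every replicate alone reaching that limit, limit read from the data, passing the limit was not always enough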;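 note: myotubes were challenged with 10 µM simvastatin during compound exposure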
E-selectin induc – E-selectin induction in HUVECs, primary screen, imaging, HUVEC, immunofluorescence imaging, single point. P16581. normalized: neutral wells 0, TNF-alpha wells 100. activation, % at 7.58 µM. 0.37% of 260,000 active. AID 686992, 2013;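 active = mean E-selectin-positive cell signal at least 10% of the positive control, reached in at least 60% of replicates, without over 20% cell loss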
Target sequence (P16581 whole entry, looked up): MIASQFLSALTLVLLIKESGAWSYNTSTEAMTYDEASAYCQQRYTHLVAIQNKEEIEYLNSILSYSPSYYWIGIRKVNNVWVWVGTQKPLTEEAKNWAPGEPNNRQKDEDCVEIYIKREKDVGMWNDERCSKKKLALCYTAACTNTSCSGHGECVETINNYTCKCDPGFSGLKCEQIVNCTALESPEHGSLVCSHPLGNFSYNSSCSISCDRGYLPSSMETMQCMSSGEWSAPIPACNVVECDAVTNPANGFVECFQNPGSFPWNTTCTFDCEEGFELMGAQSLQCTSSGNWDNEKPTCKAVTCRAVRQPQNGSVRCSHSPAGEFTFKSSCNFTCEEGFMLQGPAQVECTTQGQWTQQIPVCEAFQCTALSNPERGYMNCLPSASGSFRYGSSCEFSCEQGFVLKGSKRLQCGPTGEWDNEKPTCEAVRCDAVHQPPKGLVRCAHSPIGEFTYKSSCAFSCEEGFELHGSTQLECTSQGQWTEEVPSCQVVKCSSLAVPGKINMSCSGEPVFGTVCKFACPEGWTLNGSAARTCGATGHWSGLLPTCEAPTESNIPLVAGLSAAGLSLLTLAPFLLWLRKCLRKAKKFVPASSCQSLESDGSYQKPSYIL
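Test system: HUVEC; input: 3,000 HUVEC/well; measured by: immunofluorescence imaging; read-out: % PE-positive cells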
DENV2 CPE – inhibitors of DENV2 cytopathic effect, primary screen, cell-based, plate reader, single concentration; AID 651640, 2012; CPE inhibition, % at 9.99 µM; DENV2-infected cells, cytopathic effect rescue; 1.7% of 350,000 active; in the data active = CPE inhibition above about 20%, passing the limit was not always enough; tested in BHK-21 cells
Of the large screens only hits and unclear results are named; the others gave an inactive call. Hits are enriched below; roughly 2.2% of the tested compounds scored in any of these assays.

Cc1onc(-c2ccc3c(c2)OCO3)c1-c1ccc2[nH]ccc2c1	none
COc1cccc(C(=O)Nc2ccc3c(c2)C(=O)N(C)C[C@@H](OC)[C@H](C)CN(C(=O)C2CCCC2)[C@@H](C)CO3)c1	none
O=C(OCc1ccccc1)N1CCC2CC1c1ccc(N3CCNCC3)cc12 (configuration not stated)	DENV2 CPE 75
O=C(C[C@@H]1C[C@@H]2c3cc(NC(=O)c4ccc5c(c4)OCO5)ccc3O[C@@H]2[C@H](CO)O1)NCC(F)(F)F	none
C[C@@H]1CN([C@@H](C)CO)C(=O)Cc2cc(NC(=O)NC3CCCCC3)ccc2O[C@H]1CN(C)Cc1ccc(-c2ccccc2)cc1	none
C[C@@H]1CCCCO[C@H](CN(C)S(=O)(=O)c2ccc(Cl)cc2)[C@H](C)CN([C@H](C)CO)C(=O)c2cc(N(C)C)ccc2O1	DENV2 CPE 89
Cc1ccc(CSCC(=O)N2CCOCC2)cc1	C2C12 statin 104.2 (no result: E-selectin induc, DENV2 CPE)
C[C@@H]1CCCCO[C@H](CN(C)Cc2ccncc2)[C@H](C)CN([C@H](C)CO)C(=O)c2cc(NS(=O)(=O)c3ccccc3)ccc2O1	DENV2 CPE 28 (no result: C2C12 statin, E-selectin induc)
COc1ccc([C@H]2C[C@H](n3cc(C4CC4)nn3)[C@@H](O)CN2C(=O)C2CCCCC2)cc1	none
COc1cccc(C(=O)Nc2ccc3c(c2)C(=O)N(C)C[C@@H](OC)[C@@H](C)CN(C(=O)C2CCCC2)[C@H](C)CO3)c1	none
COc1ccc(CNC(=O)C[C@H]2C=C[C@H](NC(=O)c3ccc4c(c3)OCO4)[C@@H](CO)O2)cc1	none
CCC(=O)N1[C@H](CO)[C@H](c2ccc(-c3ccc(F)cc3)cc2)[C@H]1CNC(C)=O	none
C[C@@H]1CN([C@@H](C)CO)S(=O)(=O)c2ccc(-c3cncnc3)cc2O[C@@H]1CN(C)Cc1ccncc1	DENV2 CPE inconclusive
N#C[C@@H]1[C@H](c2ccc(C3=CCCCC3)cc2)[C@H](CO)N1C(=O)C1CCOCC1	DENV2 CPE 30
C[C@@H]1CCCCO[C@H](CN(C)C(=O)Cc2ccccc2)[C@H](C)CN([C@@H](C)CO)C(=O)c2cc(NC(=O)Nc3ccc(C(F)(F)F)cc3)ccc2O1	DENV2 CPE 44
CCCNC(=O)N1[C@@H](CO)[C@@H](c2ccccc2)[C@@H]1CNC(C)=O	none
C[C@H](CO)N1C[C@H](C)[C@H](CN(C)C(=O)C2CC2)OCc2cn(nn2)CCCC1=O	none
COCCNC(=O)C[C@@H]1CC[C@H](NC(=O)NC2CCCC2)[C@@H](CO)O1	DENV2 CPE 22
O=C(C[C@@H]1C=C[C@H](NC(=O)c2ccncc2)[C@H](CO)O1)Nc1ccccc1	none (no result: C2C12 statin)
Cc1ccc(S(=O)(=O)N(C)C[C@H]2Oc3ccc(NS(=O)(=O)c4ccc(Cl)cc4)cc3CC(=O)N([C@@H](C)CO)C[C@@H]2C)cc1	none
COc1ccc(NC(=O)N[C@H]2CC[C@H](CCn3cc(-c4ccccc4)nn3)O[C@@H]2CO)cc1	DENV2 CPE 37.0
C[C@H](CO)N1C[C@H](C)[C@@H](CN(C)C(=O)Nc2ccccc2)Oc2ccc(NC(=O)Cc3cn(C)c4ccccc34)cc2CC1=O	none
O=C(C[C@@H]1CC[C@H]2[C@@H](COC[C@H](O)CN2C(=O)C2CC2)O1)NCc1ccccc1Cl	none
O=C(C[C@H]1CC[C@H]2[C@@H](COC[C@@H](O)CN2C(=O)C2CC2)O1)NCc1ccncc1	none
Cc1ccc(S(=O)(=O)NCc2ccccc2)cc1C(=O)N1CCN(S(=O)(=O)c2ccccc2F)CC1	DENV2 CPE 58.1
Cc1cc(F)cc(-c2cc(C(=O)NCC3CCCCC3)[nH]n2)c1	DENV2 CPE 27
CCCNC(=O)C[C@@H]1CC[C@@H]2[C@@H](COc3ccc(NC(=O)Nc4ccccc4)cc3C(=O)N2C)O1	none
COc1ccccc1-c1cn(CC[C@H]2CC[C@@H](NC(=O)NC(C)C)[C@H](CO)O2)nn1	DENV2 CPE 27.6
CCCNC(=O)C[C@@H]1C[C@H]2c3cc(NC(=O)CN(C)C)ccc3O[C@H]2[C@@H](CO)O1	DENV2 CPE 65
COC(=O)c1ccc(CN2CC(=O)N3[C@@H](CO)[C@@H](c4ccc(-c5ccccc5F)cc4)[C@@H]3C2)cc1	none (no result: C2C12 statin)
COc1ccc(NC(=O)N(C)C[C@@H]2Oc3ccc(NC(=O)NC(C)C)cc3C(=O)N([C@H](C)CO)C[C@@H]2C)cc1	none
C[C@H](CO)N1C[C@H](C)[C@@H](CN(C)C(=O)Cc2ccccc2)OCCCC[C@H](C)Oc2ccc(NC(=O)Nc3ccc(C(F)(F)F)cc3)cc2C1=O	none
COc1ccc([C@H]2C[C@H](n3cc(COC(=O)c4ccccc4)nn3)[C@@H](O)CN2C(=O)C2CCCCC2)cc1	none
Cc1noc(C)c1COc1cccc(C(=O)Nc2ccccc2)c1	none (no result: E-selectin induc)
C[C@H]1CN([C@@H](C)CO)C(=O)c2cc(NC(=O)Cc3cn(C)c4ccccc34)ccc2O[C@@H]1CN(C)Cc1ccc(C(F)(F)F)cc1	C2C12 statin 83.0 (no result: E-selectin induc)
CC(C)CNC(=O)C1(C)CCCCCN1C(=O)c1csnn1 (configuration not stated)	DENV2 CPE 112.8
Cc1ccc(S(=O)(=O)N[C@H]2C=C[C@H](CC(=O)N3CCN(c4ccccc4)CC3)O[C@@H]2CO)cc1	none
